Experiment [1] has as its target T1, Amyloid-beta precursor protein (Homo sapiens, UniProt P05067). The experiment can be described thus: Inhibition of self-mediated amyloid beta (1 to 42) (unknown origin) aggregation at 10 uM incubated for 48 hrs by thioflavin-T fluorescence assay relative to control. The method in brief:
(§1)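 HFIP-pretreated Aβ1-42 from a DMSO stock was diluted in phosphate buffer (50 mM, pH 7.4). Peptide was incubated with or without inhibitor at 10, 15, 20 or 25 μM for 48 h at 37 °C. Samples were diluted to 200 μL with glycine–NaOH (50 mM, pH 8.0) and fibrils read by ThT fluorescence. Blanks lacking Aβ were run. IC50 was derived from the four concentrations.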

Experiment [2] can be described thus: Inhibition of Cu2+ induced amyloid beta (1 to 42) aggregation assessed as fluorescence intensity at 25 uM incubated for 24 hrs by Thioflavin T based fluorometric assay (reference value: 606.64 +/- 36.11 a.u.).
A short description of experiment [3]: Selectivity index, ratio of IC50 for equine serum BChE to IC50 for electric eel AChE. The method in brief:
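Ellman assay in phosphate buffer pH 8.0. AChE (0.22 U/mL) or BuChE (0.06 U/mL) preincubated 5 min with inhibitor (0.01–100 μM final). DTNB then added, and the reaction started with ATC or BTC (0.075 M solution). Absorbance read at 412 nm, 25 °C, 5 min after substrate. IC50 reported as mean ± SD. Selectivity is IC50(BuChE)/IC50(AChE).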

Experiment [4] concerns the target T1, Amyloid-beta precursor protein. The experiment can be described thus: Inhibition of self-mediated amyloid beta (1 to 42) (unknown origin) fibril formation assessed as appearance of sparse fibrils at 25 uM after 48 hrs by transmission electron microscopic analysis.
Experiment [5] deals with Acetylcholinesterase (Electrophorus electricus) (UniProt O42275). Description: Mixed-type inhibition of electric eel AChE assessed as decreased Vmax with higher Km using varying levels of acetylthiocholine iodide as substrate pretreated for 5 mins followed by substrate addition by Lineweaver-Burk plot analysis. The method in brief:
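AChE kinetics by Ellman's method, with substrate varied at comparatively low concentrations. Inhibitor tested at 10, 20 and 40 nM. Inhibition type assigned from Lineweaver–Burk plots of 1/velocity versus 1/substrate.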

The nature of experiment [6]: Metal chelating activity assessed as compound-Cu2+ complex formation at 30 uM after 30 mins by UV-visible spectrophotometric analysis. The method in brief: (§2)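 UV absorption spectra (200–500 nm) were recorded over 30 min for compound (30 μM final) alone or with CuSO4 or FeSO4 (30 μM final). The medium was 20% (v/v) ethanol/buffer: 150 mM NaCl, 20 mM HEPES, pH 7.4.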

In experiment [7] the target is T1, Amyloid-beta precursor protein. The experiment can be described thus: Inhibition of self-mediated amyloid beta (1 to 42) (unknown origin) aggregation at 20 uM incubated for 48 hrs by thioflavin-T fluorescence assay relative to control. The method in brief: as §1
Experiment [8] has the same target. The experiment can be described thus: Disaggregation of self-induced amyloid beta (1 to 42) (unknown origin) preformed fibrils measured after 24 hrs by ThT fluorescence assay relative to control. The method in brief: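 HFIP-pretreated Aβ1-42 taken up in DMSO (5 mM stock), diluted in 50 mM phosphate pH 7.4 (100 μM final). Peptide incubated 48 h at 37 °C, then compound or buffer added and incubated a further 24 h at 37 °C. Samples diluted to 200 μl with 50 mM glycine-NaOH pH 8.0 and read by ThT fluorescence. Peptide-free blanks run in parallel.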

The target is the same in experiment [9]. Description: Inhibition of self-mediated amyloid beta (1 to 42) (unknown origin) aggregation at 15 uM incubated for 48 hrs by thioflavin-T fluorescence assay relative to control. The method in brief:
as §1

Experiment [10] is described as follows: Metal chelating activity assessed as compound-Fe2+ complex formation at 30 uM after 30 mins by UV-visible spectrophotometric analysis. The method in brief: as §2
A short description of experiment [11]: Inhibition of Cu2+ induced amyloid beta (1 to 42) aggregation at 25 uM incubated for 24 hrs by Thioflavin T based fluorometric assay relative to control. The method in brief:
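Aβ1-42 was pretreated with HFIP, dried to a film, and held as a 5 mM DMSO stock. It was diluted in HEPES pH 6.6 with 150 μM NaCl, then incubated at 100 μM final with or without Cu2+ (100 μM final) for 48 h at 37 °C. Compounds were added at 25 μM final for 24 h at 37 °C. Samples (20 μL) were diluted to 200 μL glycine–NaOH (50 mM, pH 8.0) containing 5 μM ThT before reading fluorescence.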

The target of the next experiment is Acetylcholinesterase (Electrophorus electricus, UniProt O42275). Description: Inhibition of electric eel AChE using acetylthiocholine iodide as substrate preincubated for 5 mins followed by substrate addition measured after 5 mins by Ellman's method. In general terms: Ellman's reagent forms a yellow product with free thiols.
Experiment [12] concerns the target T1, Amyloid-beta precursor protein. The experiment can be described thus: Inhibition of self-mediated amyloid beta (1 to 42) (unknown origin) aggregation at 25 uM incubated for 48 hrs by thioflavin-T fluorescence assay relative to control. The method in brief: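 HFIP-pretreated Aβ1-42 taken up in DMSO (5 mM stock), diluted in 50 mM phosphate pH 7.4 (100 μM final). Incubated 48 h at 37 °C with or without compound at 25 μM. Samples diluted to 200 μl with 50 mM glycine-NaOH pH 8.0 and read by ThT fluorescence. Percent inhibition reported as mean ± SD.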

A short description of experiment [13]: Antioxidant activity assessed as AAPH-induced radical scavenging activity by measuring trolox equivalents for oxygen radical absorbance capacity measured up to 80 mins by ORAC-FL assay. The experiment is classed as functional. The method in brief:
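Fluorescein (70 nM final) with test compound at eight concentrations (1–8 μM) in 75 mM phosphate buffer pH 7.4, preincubated 15 min at 37 °C. AAPH (12 mM final) then added and fluorescence read (ex 485/em 520 nm) for 80 min. Net AUC over blank regressed against concentration and converted to Trolox equivalents by standard curve (Trolox = 1). At least three runs.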

A further experiment has as its target Cholinesterase (Equus caballus, UniProt P81908). Description: Inhibition of equine serum BuChE using butyrylthiocholine iodide as substrate pretreated for 5 mins followed by substrate addition measured after 5 mins by Ellman's method. The method in brief: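 Ellman assay in phosphate buffer pH 8.0. AChE (0.22 U/mL) or BuChE (0.06 U/mL) preincubated 5 min with inhibitor (0.01–100 μM final). DTNB then added, and the reaction started with ATC or BTC (0.075 M solution). IC50 reported as mean ± SD. Selectivity is IC50(BuChE)/IC50(AChE).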

Experiment [14] deals with T1, Amyloid-beta precursor protein. Description: Inhibition of self-mediated amyloid beta (1 to 42) (unknown origin) aggregation incubated for 48 hrs by thioflavin-T fluorescence assay. The method in brief: as §1

Structures are written as SMILES. Active and inactive are the calls of the source. The calls are words filed in the database; no cut-off is given here.

From ChEMBL document CHEMBL4393694, “A multifunctional therapeutic approach: Synthesis, biological evaluation, crystal structure and molecular docking of diversified 1H-pyrazolo[3,4-b]pyridine derivatives against Alzheimer's disease” (Eur J Med Chem, 2019) come the findings set out here.

As usually defined, the inhibition is the percentage by which the read-out fell short of the control. For orientation: IC50 means the concentration that gives 50% inhibition.

Acetylcholinesterase, sequence (O42275 whole entry): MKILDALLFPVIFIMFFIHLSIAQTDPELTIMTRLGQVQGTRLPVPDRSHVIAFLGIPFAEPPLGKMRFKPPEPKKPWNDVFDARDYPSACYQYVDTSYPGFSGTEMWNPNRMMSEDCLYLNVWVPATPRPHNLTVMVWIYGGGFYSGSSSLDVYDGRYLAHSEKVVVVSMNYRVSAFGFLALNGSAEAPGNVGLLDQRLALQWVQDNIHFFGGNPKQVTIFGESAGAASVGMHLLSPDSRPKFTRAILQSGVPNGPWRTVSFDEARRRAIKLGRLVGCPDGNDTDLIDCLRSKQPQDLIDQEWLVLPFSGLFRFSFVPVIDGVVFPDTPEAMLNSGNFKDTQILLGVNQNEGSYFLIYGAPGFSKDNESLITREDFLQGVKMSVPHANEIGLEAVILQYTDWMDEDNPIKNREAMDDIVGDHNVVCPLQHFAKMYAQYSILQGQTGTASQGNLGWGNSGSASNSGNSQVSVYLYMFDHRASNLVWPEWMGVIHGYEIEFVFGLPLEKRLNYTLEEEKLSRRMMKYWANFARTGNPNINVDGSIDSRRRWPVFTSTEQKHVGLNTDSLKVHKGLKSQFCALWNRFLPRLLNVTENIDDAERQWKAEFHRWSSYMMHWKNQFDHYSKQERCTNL
T1 sequence (P05067 whole entry): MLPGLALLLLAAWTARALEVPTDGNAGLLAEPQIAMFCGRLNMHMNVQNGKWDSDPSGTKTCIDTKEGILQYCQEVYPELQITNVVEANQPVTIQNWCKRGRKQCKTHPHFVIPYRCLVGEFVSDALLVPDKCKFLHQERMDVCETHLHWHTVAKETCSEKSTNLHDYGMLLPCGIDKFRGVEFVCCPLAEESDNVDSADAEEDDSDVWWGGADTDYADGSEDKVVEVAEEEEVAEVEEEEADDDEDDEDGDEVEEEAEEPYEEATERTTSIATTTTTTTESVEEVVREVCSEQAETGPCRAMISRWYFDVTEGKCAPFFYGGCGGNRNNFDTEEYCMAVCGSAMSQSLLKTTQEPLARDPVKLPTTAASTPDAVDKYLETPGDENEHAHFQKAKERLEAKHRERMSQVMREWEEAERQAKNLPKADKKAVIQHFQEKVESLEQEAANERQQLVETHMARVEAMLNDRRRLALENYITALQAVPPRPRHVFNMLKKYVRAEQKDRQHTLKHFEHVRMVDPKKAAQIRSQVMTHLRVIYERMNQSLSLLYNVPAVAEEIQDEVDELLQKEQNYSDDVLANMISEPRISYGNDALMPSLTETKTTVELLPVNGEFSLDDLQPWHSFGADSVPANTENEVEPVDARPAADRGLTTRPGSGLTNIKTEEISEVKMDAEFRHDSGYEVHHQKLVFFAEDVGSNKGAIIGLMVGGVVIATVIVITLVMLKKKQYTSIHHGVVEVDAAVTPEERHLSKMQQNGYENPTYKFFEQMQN
Cholinesterase, sequence (P81908 whole entry): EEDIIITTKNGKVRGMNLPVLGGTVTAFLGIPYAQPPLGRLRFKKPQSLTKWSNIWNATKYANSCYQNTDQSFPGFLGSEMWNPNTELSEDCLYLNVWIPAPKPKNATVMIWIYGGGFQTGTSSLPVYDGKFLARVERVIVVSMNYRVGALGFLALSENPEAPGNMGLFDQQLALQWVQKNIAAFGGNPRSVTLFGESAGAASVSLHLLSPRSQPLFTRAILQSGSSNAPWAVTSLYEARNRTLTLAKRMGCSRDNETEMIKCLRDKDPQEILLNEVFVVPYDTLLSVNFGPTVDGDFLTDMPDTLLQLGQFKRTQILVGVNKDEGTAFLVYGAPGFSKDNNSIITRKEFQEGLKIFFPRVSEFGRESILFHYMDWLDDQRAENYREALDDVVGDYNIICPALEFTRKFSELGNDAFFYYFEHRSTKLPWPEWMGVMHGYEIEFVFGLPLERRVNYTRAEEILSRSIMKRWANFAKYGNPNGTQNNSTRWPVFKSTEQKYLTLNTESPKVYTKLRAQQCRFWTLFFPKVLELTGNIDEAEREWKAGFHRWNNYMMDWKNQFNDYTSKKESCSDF
Acetylcholinesterase (Electrophorus electricus), sequence (O42275 24-633 limits assumed): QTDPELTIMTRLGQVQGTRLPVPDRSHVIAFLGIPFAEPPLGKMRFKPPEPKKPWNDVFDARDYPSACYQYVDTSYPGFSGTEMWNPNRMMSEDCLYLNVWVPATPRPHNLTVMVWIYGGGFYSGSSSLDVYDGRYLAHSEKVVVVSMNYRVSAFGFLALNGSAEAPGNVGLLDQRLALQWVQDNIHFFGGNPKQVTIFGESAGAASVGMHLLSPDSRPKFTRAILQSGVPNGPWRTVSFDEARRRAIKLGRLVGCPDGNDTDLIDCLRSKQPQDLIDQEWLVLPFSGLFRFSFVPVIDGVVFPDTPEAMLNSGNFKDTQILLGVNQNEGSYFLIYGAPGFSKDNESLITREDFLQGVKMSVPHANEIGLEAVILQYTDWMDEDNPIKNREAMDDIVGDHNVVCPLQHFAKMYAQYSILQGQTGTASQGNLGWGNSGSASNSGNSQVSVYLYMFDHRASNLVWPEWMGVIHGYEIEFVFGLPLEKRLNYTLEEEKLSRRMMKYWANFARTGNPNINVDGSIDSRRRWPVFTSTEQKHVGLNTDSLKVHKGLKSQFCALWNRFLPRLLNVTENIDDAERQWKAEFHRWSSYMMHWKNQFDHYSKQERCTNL

Regarding `O=C(CN1CCN(CC(=O)Nc2n[nH]c3ncccc23)CC1)Nc1n[nH]c2ncccc12`, the inhibition came out at 3.9% in [1]; 58% in [7]; 39.9% in experiment [9]; 58.8% in [11]; 79.5% in experiment [12]. Moreover, the Flu intensity in experiment [2] was found to be 250 a.u. The Ratio IC50 in [3] is > 2220. For the same compound, the inhibition result in experiment [4] and in experiment [5] was “Active” in each case. In addition, the result in experiment [6] and in experiment [10] was Active. The Activity in [8] is 53.8%; in experiment [13], 0.283 µMequiv/µM. For the same compound, the half-maximal inhibitory concentration (IC50) was 0.045 µM against Acetylcholinesterase, > 100 µM on Cholinesterase and 17.9 µM in experiment [14].
With `O=C(CN1CCCCC1)Nc1n[nH]c2ncccc12`, the Ratio IC50 in experiment [3] was > 20800. Besides, the values for the 50% inhibitory concentration (IC50) on Acetylcholinesterase and on Cholinesterase were 0.0048 µM and > 100 µM, respectively. The inhibition in experiment [12] worked out at 50.6%. Moreover, the Activity in experiment [13] turned out to be 0.65 µMequiv/µM.
On the same counts, the results for `O=C(CN1CCN(c2ccnc3cc(Cl)ccc23)CC1)Nc1n[nH]c2ncccc12` are > 8330, 0.012 µM, > 100 µM, 23.6% and 0.286 µMequiv/µM.
Regarding `O=C(CN1CCOCC1)Nc1n[nH]c2ncccc12`, the Ratio IC50 in experiment [3] was > 885. The figures for the Activity in [8] and in experiment [13] were 47.4% and 0.192 µMequiv/µM, respectively. Moreover, the IC50 on Acetylcholinesterase is 0.113 µM; on Cholinesterase, > 100 µM. For the same compound, the inhibition in [12] worked out at 74.6%.
Turning to `CCOC(=O)c1cnc2ccccc2c1N1CCN(CC(=O)Nc2n[nH]c3ncccc23)CC1`, the inhibition in experiment [1] came out at 28.6%; in [7] it was 84.1%; in [9], 43.8%; in experiment [11], 57%; in [12], 81.7%. Besides, the Flu intensity in [2] was 261 a.u. Also, in experiment [4], the inhibition entry is “Active”. Moreover, the outcome in [6] and in [10] was Active. Moreover, the results for the Activity in [8] and in experiment [13] were 61.6% and 0.274 µMequiv/µM, respectively. Moreover, the IC50 against Acetylcholinesterase was > 100 µM; on Cholinesterase it was > 100 µM; in experiment [14], 15.7 µM.
`COc1cc(/C=C/C(=O)CC(=O)/C=C/c2ccc(O)c(OC)c2)ccc1O`: the Flu intensity in experiment [2] turned out to be 333 a.u. The inhibition result in [4] was “Active”. In experiment [11], this compound showed an inhibition of 45.2%.
`Cc1cc(N2CCN(CC(=O)Nc3n[nH]c4ncccc34)CC2)n2ncnc2n1`: the Ratio IC50 in experiment [3] is > 4550. Also, the 50% inhibitory concentration (IC50) is 0.022 µM against Acetylcholinesterase and > 100 µM on Cholinesterase. This compound also returned an inhibition in [12] of 43.4%. Further, the Activity in [13] is 0.216 µMequiv/µM.
The corresponding values for `CN1CCN(CC(=O)Nc2n[nH]c3ncccc23)CC1` are > 20400, 0.0049 µM, > 100 µM, 50.9% and 0.362 µMequiv/µM.
As to `CCOC(=O)c1cnc2ccc(C)cc2c1N1CCN(CC(=O)Nc2n[nH]c3ncccc23)CC1`, the Activity in [8] stood at 52.1%; in [13], 0.271 µMequiv/µM. Besides, the IC50 at Acetylcholinesterase and on Cholinesterase was > 100 µM each time. This compound also registered an inhibition in experiment [12] of 69.3%.
With `N#Cc1cccnc1N1CCN(CC(=O)Nc2n[nH]c3ncccc23)CC1`, the half-maximal inhibitory concentration (IC50) against Acetylcholinesterase and on Cholinesterase was > 100 µM each time. Further, the inhibition in [12] was found to be 40%. Also, the Activity in experiment [13] came out at 0.163 µMequiv/µM.
